Laboratory results: ChEMBL document CHEMBL3997769, “Discovery and preclinical evaluation of 7-benzyl-N-(substituted)-pyrrolo[3,2-d]pyrimidin-4-amines as single agents with microtubule targeting effects along with triple-acting angiokinase inhibition as antitumor agents” (Bioorg Med Chem, 2017)
The source made the active and inactive calls. No cut-off for these calls is given here.

Key:
[1] = Inhibition of bovine brain tubulin assembly preincubated for 15 mins followed by GTP addition measured for 20 mins by spectrophotometric method; parameters: species or system Bos taurus
4T1 [2] = test: Antitumor activity against luciferase/GFP-tagged mouse 4T1 cells implanted in Balb/CJ mouse assessed as reduction in primary tumor growth at 1 mg/kg, ip administered once in a week; assay type: functional, organism-based
Mus musculus = test: Toxicity in Balb/cJ mouse implanted with luciferase/GFP-tagged mouse 4T1 cells assessed as body weight gain at 1 mg/kg, ip administered once weekly measured at day 40 post dose; assay type: organism-based; details: in vivo
4T1 [3] = test: Antitumor activity against luciferase/GFP-tagged mouse 4T1 cells implanted in Balb/cJ mouse assessed as reduction in lung metastasis at 1 mg/kg, ip administered once weekly by fluorescence microscopic method; assay type: functional, organism-based
In short: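 Orthotopic 4T1-Luc2-GFP allograft in the mammary fat pad of female BALB/cJ mice; IP treatment in 5% Pharmasolve/5% Solutol HS in saline began one week after implantation. At study end, lungs were excised from mice euthanized under isoflurane and imaged with a GFP-filter fluorescence dissecting microscope; GFP-positive metastases per lung counted. n = 9-10.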

[4] = Toxicity in Balb/cJ mouse assessed as body weight loss administered once weekly measured every 2 days during compound dosing; details: in vivo
In short: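 Female BALB/cJ mice, 8 weeks old, carrying orthotopic 4T1-Luc2-GFP allografts (7,500 cells in mammary fat pad #4). IP dosing at 1 mg/kg once weekly began one week after implantation, in 5% Pharmasolve/5% Solutol HS in normal saline. Body weight was reported as percent change at day 40 from starting weight, vs untreated controls, n = 9–10, by one-way ANOVA.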

COc1ccc2c(c1)CCN2c1nc(C)nc2c(Cc3ccccc3)c[nH]c12
IC50 [1]: > 20 µM

COc1cccc2c1C(=O)c1c(O)c3c(c(O)c1C2=O)C[C@@](O)(C(=O)CO)C[C@@H]3O[C@H]1C[C@H](N)[C@H](O)[C@H](C)O1 [DOXORUBICIN]
Activity (4T1 [2]): inactive
Activity (Mus musculus): Toxic
Activity (4T1 [3]): Active
MTD at 48 h [4]: 1 mg/kg
